Bioassay records deposited in PubChem BioAssay by Johns Hopkins Ion Channel Center.
In the library only some 3.1% were active in any assay of this set; here they are far more common.
hERG rescue: hERG (human) protection from proarrhythmic block; Q12809; CHO-hERG, FluxOR thallium flux, dofetilide IC70 present; activation (rescue from dofetilide block), less the hit threshold, % at 10 µM; 0.51% of 310,000 active;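 active = activation above the mean of controls blocked by dofetilide plus 5 SD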;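 also: thallium influx through hERG after potassium depolarization seen as dye fluorescence rise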
KCNK9 block: blocks the human KCNK9 two-pore domain potassium channel. AID 488922. B-score at 10 µM. 1.2% of 310,000 active. HEK293 KCNK9, FluxOR thallium flux fluorescence; hits give low values. Q9NPC2;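 active = ratio B-score over 3 SD below the library mean, with starting fluorescence within 5 SD of its mean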;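 also: negative B-score means less thallium flux so channel inhibition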
KCNQ1 block: blocks the human KCNQ1 potassium channel | P51787 | CHO-K1 KCNQ1, FluxOR thallium flux fluorescence; hits give high values | B-score at 10 µM | 1.3% of 310,000 active | AID 2642;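 active = compounds whose thallium flux B-score, printed positive for inhibition, exceeds three library SD while starting fluorescence stays within three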;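 also: channel opened by potassium depolarization with thallium stimulus after 20 min compound exposure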
Target sequence (P51787 whole entry, looked up): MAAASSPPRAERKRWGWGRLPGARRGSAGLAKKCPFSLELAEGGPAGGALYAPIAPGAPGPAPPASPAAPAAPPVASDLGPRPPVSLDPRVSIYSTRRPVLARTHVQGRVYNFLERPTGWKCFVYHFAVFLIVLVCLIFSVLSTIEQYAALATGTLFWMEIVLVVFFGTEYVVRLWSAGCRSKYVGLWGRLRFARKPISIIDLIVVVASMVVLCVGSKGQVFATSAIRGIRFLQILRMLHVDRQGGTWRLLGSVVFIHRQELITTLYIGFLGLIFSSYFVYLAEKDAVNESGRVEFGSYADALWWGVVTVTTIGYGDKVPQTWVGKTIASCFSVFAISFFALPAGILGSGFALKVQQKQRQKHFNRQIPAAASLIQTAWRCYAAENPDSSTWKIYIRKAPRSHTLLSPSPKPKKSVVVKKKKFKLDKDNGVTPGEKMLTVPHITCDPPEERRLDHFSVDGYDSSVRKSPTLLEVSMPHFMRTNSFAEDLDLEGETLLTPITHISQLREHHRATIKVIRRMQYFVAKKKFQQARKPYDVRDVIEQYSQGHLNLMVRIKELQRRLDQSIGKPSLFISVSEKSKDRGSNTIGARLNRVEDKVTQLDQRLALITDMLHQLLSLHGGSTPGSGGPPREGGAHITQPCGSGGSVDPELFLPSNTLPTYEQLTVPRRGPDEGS
KCNK3 block: human KCNK3 channel inhibition, primary screen | O14649 | AID 602410 | CHO-KCNK3 thallium flux, FluxOR fluorescence; hits give low values | 0.84% of 340,000 active | B-score at 10 µM;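 active = B-score under library mean minus 4 SD, starting fluorescence ratio at most library mean plus 5 SD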;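 also: more negative B-score means stronger inhibition of thallium flux through KCNK3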
KCNQ1 pot: potentiators or activators of human KCNQ1 potassium channel | 0.35% of 310,000 active | P51787 | CHO-K1 KCNQ1, thallium flux FluxOR fluorescence; hits give high values | B-score at 10 µM;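 active = fluorescence ratio B-score, a plate-corrected score, at least three library SD, with initial intensity B-score within 5 SD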
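Material: CHO-K1 cells stably expressing KCNQ1. Medium: assay buffer for compound exposure, DMSO matched across wells. Reagent: K+/Tl+ depolarizing stimulus. Compound dosing: single-concentration screen. Times: 37 °C overnight plating, 90-min dark dye load, 20-min compound pretreatment. Technique: FluxOR Tl+ flux fluorescence.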
KCNQ1 block val: confirmation of human KCNQ1 potassium channel inhibitors | shares compounds with KCNQ1 block | KCNQ1 cell line, FluxOR thallium flux fluorescence | inhibition, % at 10 µM | 93% of 1,600 active | AID 588353;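 active = primary screen active, with duplicate mean exceeding buffer control mean plus 3 SD of buffer wells, cut at about 28% in these data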;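 also: 0% = buffer control ratio and 100% = XE991 inhibitor control ratio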
CHO Tl flux: activity in parental CHO cells lacking KCNQ1; shares compounds with KCNQ1 block; parental CHO-K1, FluxOR thallium flux fluorescence ratio; hits give low values; zero means no signal rise above baseline; fluorescence ratio (Tl flux) at 10 µM; 21% of 1,600 active; AID 588366;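 active = mean of duplicate thallium-flux fluorescence ratios in parental host cells more than 5 SD below the buffer control mean, cut at about 0.38 in these data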;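 also: ratio is peak minus minimum fluorescence divided by baseline fluorescence; actives read low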
KCNQ1 APC inh: blocks human KCNQ1 current in automated patch clamp | shares compounds with KCNQ1 block | KCNQ1-CHO cells | calls only at 10 µM | 20% of 490 active | AID 624120;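 active = KCNQ1 current drop exceeding 3 SD of negative control wells, seen in both duplicate runs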;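 also: steady state current during a 2 s step from -80 to +40 mV; negative values mean current inhibition and positive values mean potentiation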
KCNQ2 spec: selectivity of KCNQ1 inhibitors: inhibition of rat KCNQ2 channel; AID 651746; KCNQ2 cells, FluxOR thallium flux fluorescence; inhibition, % at 10 µM; shares compounds with KCNQ1 block; 71% of 1,600 active;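 active = mean percent inhibition of the KCNQ2 thallium signal more than 5 SD above the buffer-only control wells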;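 also: KCNQ2 expressed in CHO cells; 0% = buffer control wells and 100% = XE-991 inhibitor control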
KCNQ1 KCNE1 spec: selectivity of KCNQ1 inhibitors: inhibition of human KCNQ1/KCNE1 channel. shares compounds with KCNQ1 block. KCNQ1/KCNE1 cells, FluxOR thallium flux fluorescence. inhibition, % at 10 µM. 77% of 1,600 active;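 active = mean percent inhibition of duplicate wells above the buffer-only control mean plus 3 SD of those controls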;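 also: 0% = buffer only wells and 100% = XE-991 inhibitor control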
KCNK9 block conf: human KCNK9 inhibitor confirmation | shares compounds with KCNK9 block | HEK293 KCNK9 cells, FluxOR thallium flux fluorescence | inhibition, % at 10 µM | 43% of 4,900 active | AID 492992;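 active = thallium signal inhibited by more than 5 SD of the compound-free buffer control wells, on both duplicate plates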;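 also: 0% = assay buffer control wells without compound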
Kir21 sel: selectivity of KCNK9 modulators against mouse Kir2.1 | shares compounds with KCNK9 block | Kir2.1 cells, FluxOR thallium flux fluorescence | inhibition, % at 10 µM | 4% of 4,900 active;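 active = thallium signal drop more than 5 SD beyond the mean of the no-compound control wells, seen in both duplicate plates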;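 also: signal is fluorescence rise after thallium addition divided by baseline fluorescence; plate controls were assay buffer only for no effect and full block by chlorpromazine control for full effect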
HEK293 Tl ctr: non-induced cell nonspecific activity of KCNK9 modulators | shares compounds with KCNK9 block | non-induced KCNK9-HEK293, FluxOR thallium flux | inhibition, % at 10 µM | 40% of 4,900 active;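 active = thallium signal drop beyond 5 SD of the untreated control mean, on both duplicate plates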;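 also: plate controls were buffer only IC0 wells for no effect and SID17386958 at its maximal inhibitory level for full effect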
KCNK3 confirm: human KCNK3 channel inhibition, confirmation assay | 99% of 2,400 active | ratio percent of control, % at 10 µM | shares compounds with KCNK3 block | CHO-KCNK3 thallium flux, FluxOR fluorescence; 0% buffer, 100% carvedilol maximal block;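 active = ratio percent of control, averaged over triplicates, above buffer control mean plus 5 SD, cut at about 64% in these data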;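 also: ratio is the fluorescence rise from min to max over baseline after thallium stimulus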
KCNK3 uninduced: KCNK3 inhibitor counter-screen hit in non-induced cells | thallium flux ratio (lower = more inhibition) at 10 µM | non-induced KCNK3 parental cells, FluxOR thallium flux; hits give low values | 40% of 2,400 active | shares compounds with KCNK3 block;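 active = thallium flux ratio, averaged over three wells, more than 5 SD below the buffer control mean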;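 also: host cells are CHO cells without KCNK3 induction; ratio is peak minus trough fluorescence over baseline then normalized to buffer controls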
* marks the source's active call; other numbers are inactive results.

What do the screens show for `CC(c1cccs1)N(Cc1ccco1)C(=O)Nc1ccc(Cl)c(Cl)c1` (stereo unspecified)?
hERG rescue: -10; KCNK9 block: -14*; KCNQ1 block: 19*; KCNK3 block: -11*; KCNQ1 pot: inactive; KCNQ1 block val: 146*; CHO Tl flux: 0.35*; KCNQ2 spec: 116%*; KCNQ1 KCNE1 spec: active; KCNK9 block conf: 60%*; Kir21 sel: inactive; HEK293 Tl ctr: 44%*; KCNK3 confirm: 122*; KCNK3 uninduced: 0.13*

What do the screens show for `Cc1cccc(C)c1NC(=O)c1cccc2c1C(=O)N(C1CCCCC1)C2`?
hERG rescue: -20; KCNK9 block: -19*; KCNQ1 block: 6*; KCNK3 block: -15*; KCNQ1 pot: inactive; KCNQ1 block val: 74*; CHO Tl flux: 0.44; KCNQ2 spec: 105%*; KCNQ1 KCNE1 spec: 129%*; KCNK9 block conf: 52%*; Kir21 sel: inactive; HEK293 Tl ctr: 36%*; KCNK3 confirm: 126*; KCNK3 uninduced: 0.15*

What do the screens show for `COCc1ccc(C(=O)N2CCCC(C(=O)c3ccc(SC)cc3)C2)o1` (stereo unspecified)?
hERG rescue: -11; KCNK9 block: inactive; KCNQ1 block: inactive; KCNK3 block: inactive; KCNQ1 pot: inactive; KCNK9 block conf: inactive; Kir21 sel: inactive; HEK293 Tl ctr: inactive

Results for Cc1ccccc1CSCCNC(=O)CCSc1ccccc1 ?
hERG rescue: -20; KCNK9 block: inactive; KCNQ1 block: inactive; KCNK3 block: inactive; KCNQ1 pot: inactive; KCNK9 block conf: inactive; Kir21 sel: inactive; HEK293 Tl ctr: inactive

Results for CC(C)Sc1nsc2nc(=O)c(/C=C3\C=Nc4ccccc43)c(N)n12 ?
hERG rescue: -6; KCNK9 block: inactive; KCNQ1 block: inactive; KCNK3 block: inactive; KCNQ1 pot: inactive

What do the screens show for `Cc1cccc(C)c1OCC(O)Cn1c2ccccc2c2ccccc21` (stereo unspecified)?
hERG rescue: -16; KCNK9 block: inactive; KCNQ1 block: 11*; KCNK3 block: -11*; KCNQ1 pot: inactive; KCNQ1 block val: 0; CHO Tl flux: 0.46; KCNQ2 spec: 75%*; KCNQ1 KCNE1 spec: inactive; KCNK3 confirm: 116*; KCNK3 uninduced: inactive

Results for O=C(CSc1nc2ccccc2nc1N1CCCCC1)Nc1ccc(F)cc1 ?
hERG rescue: -9; KCNK9 block: -6.9*; KCNQ1 block: 13*; KCNK3 block: -9.8*; KCNQ1 pot: inactive; KCNQ1 block val: 108*; CHO Tl flux: 0.41; KCNQ1 APC inh: inactive; KCNQ2 spec: 97%*; KCNQ1 KCNE1 spec: 158%*; KCNK3 confirm: 137*; KCNK3 uninduced: 0.12*

What do the screens show for `Cc1ccn2cc(-c3cccc(NC(=O)c4cccs4)c3)nc2c1`?
hERG rescue: -24; KCNK9 block: inactive; KCNQ1 block: 8*; KCNK3 block: -11*; KCNQ1 pot: inactive; KCNQ1 block val: 58*; CHO Tl flux: 0.44; KCNQ2 spec: inactive; KCNQ1 KCNE1 spec: 82%*; KCNK3 confirm: 96*; KCNK3 uninduced: inactive

What do the screens show for `CCC(C)COC(=O)C(C#N)c1nc2ccccc2nc1N1CCCCC1` (stereo unspecified)?
hERG rescue: -23; KCNK9 block: -11*; KCNQ1 block: 8*; KCNK3 block: inactive; KCNQ1 pot: inactive; KCNQ1 block val: 123*; CHO Tl flux: 0.43; KCNQ1 APC inh: inactive; KCNQ2 spec: 102%*; KCNQ1 KCNE1 spec: 116%*; KCNK9 block conf: 48%*; Kir21 sel: inactive; HEK293 Tl ctr: 45%*; KCNK3 confirm: 117*; KCNK3 uninduced: 0.14*

What do the screens show for `N#Cc1cc(-c2ccc(Cl)cc2)cnc1Sc1ccccc1`?
hERG rescue: -11; KCNK9 block: inactive; KCNQ1 block: inactive; KCNK3 block: inactive; KCNQ1 pot: inactive

What do the screens show for `Cn1cc(CN2CCN(c3ccccc3)CC2)c2ccccc21`?
hERG rescue: -10; KCNK9 block: inactive; KCNQ1 block: inactive; KCNK3 block: inactive; KCNQ1 pot: inactive; KCNK9 block conf: inactive; Kir21 sel: inactive; HEK293 Tl ctr: inactive

What do the screens show for `Cc1ccc(NC(=O)c2cc(-c3cccs3)nc3ccccc23)nc1`?
hERG rescue: -20; KCNK9 block: inactive; KCNQ1 block: 6*; KCNK3 block: -11*; KCNQ1 pot: inactive; KCNQ1 block val: 88*; CHO Tl flux: 0.37*; KCNQ2 spec: 121%*; KCNQ1 KCNE1 spec: 196%*; KCNK3 confirm: 111*; KCNK3 uninduced: 0.14*

Results for Cc1nc2ccc(S(=O)(=O)Nc3cccc(-c4nc5cccnc5s4)c3C)cc2s1 ?
hERG rescue: -21; KCNK9 block: inactive; KCNQ1 block: 12*; KCNK3 block: -9.6*; KCNQ1 pot: inactive; KCNQ1 block val: 145*; CHO Tl flux: 0.32*; KCNQ2 spec: 105%*; KCNQ1 KCNE1 spec: active; KCNK3 confirm: 114*; KCNK3 uninduced: inactive

How did Cc1ccc(NC(=S)NCc2ccccc2)cc1S(=O)(=O)N1CCCCC1 do in these assays?
hERG rescue: -11; KCNK9 block: inactive; KCNQ1 block: 6*; KCNK3 block: -11*; KCNQ1 pot: inactive; KCNQ1 block val: 108*; CHO Tl flux: 0.52; KCNQ1 APC inh: inactive; KCNQ2 spec: 62%*; KCNQ1 KCNE1 spec: inactive; KCNK3 confirm: 116*; KCNK3 uninduced: inactive
